# Assay results published in ChEMBL document CHEMBL2396523, “The synthesis of isopropylidene mRNA cap analogs modified with phosphorothioate moiety and their evaluation as promoters of mRNA translation” (Bioorg Med Chem Lett, 2013).
# Assays:
# [1] = target: Eukaryotic translation initiation factor 4E (Mus musculus) (UniProt P63073); assay: Binding affinity to mouse eIF4E by fluorescence quenching assay
# Summary of the method: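 Murine eIF4E titrated with cap analog solution; intrinsic Trp fluorescence quenching recorded at 337 nm with excitation at 280 nm. Equilibrium association constant (KAS) of the cap analog–eIF4E complex derived from the titration curves.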
# Oryctolagus cuniculus = species on record: Oryctolagus cuniculus; assay: Translational activity in Flexi rabbit reticulocyte lysate assessed as luciferase mRNA activity after 60 mins relative to m7GpppG; format: functional
# Summary of the method: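 Luciferase mRNAs capped by in vitro transcription, added at several concentrations to rabbit reticulocyte lysate optimized for cap-dependent translation. Luminometry of luciferase activity 60 min after mRNA addition. Translation efficiency taken from slope of luciferase activity versus mRNA concentration, averaged over replicate experiments.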
# [2] = Translational activity in human immature DC assessed as time point of maximal protein expression by bioluminescence assay; format: functional
# Summary of the method: (§1)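 Luciferase-coding mRNAs made by T7 RNA polymerase in vitro transcription with the respective cap, electroporated into human immature dendritic cells. Luciferase activity measured over 72 h after electroporation, duplicate measurements. Mathematical modeling of the time course gave translational efficiency, time of maximal protein expression and total protein expression.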
# Homo sapiens = species on record: Homo sapiens; assay: Translational activity in human immature DC assessed as luciferase mRNA activity after 72 hrs by bioluminescence assay relative to m2 7,3'-OGpppG; format: functional; summary of the method: as §1
# [3] = Translational activity in human immature DC assessed as total protein expression after 72 hrs by bioluminescence assay relative to m2 7,3'-OGpppG; format: functional; summary of the method: as §1
# [4] = Drug degradation in aqueous buffer at pH 2 after 4.5 hrs by RP HPLC analysis; format: physicochemical; details: pH 2, 4.5 h
# Summary of the method: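 Isopropylidene removal done in aqueous buffer at pH 2, 37 °C, for 4.5 h. Reaction progress followed by RP HPLC.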
# Chain of Eukaryotic translation initiation factor 4E (Mus musculus) (P63073 whole entry): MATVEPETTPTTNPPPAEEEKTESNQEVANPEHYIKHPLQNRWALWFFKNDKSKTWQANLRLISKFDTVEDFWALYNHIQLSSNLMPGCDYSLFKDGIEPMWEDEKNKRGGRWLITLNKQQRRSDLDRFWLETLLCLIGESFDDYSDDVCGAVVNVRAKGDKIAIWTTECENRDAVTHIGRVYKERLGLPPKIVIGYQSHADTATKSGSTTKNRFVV
SMILES,Ka [1] [µM⁻¹],Ratio (Oryctolagus cuniculus),TIME [2] [h],Ratio (Homo sapiens),Ratio [3],Stability [4]
CO[C@H]1[C@@H](O)[C@H](n2c[n+](C)c3c(O)nc(N)nc32)O[C@@H]1COP(=O)(O)OP(=O)([O-])OP(=O)(O)OC[C@H]1O[C@@H](n2cnc3c(=O)[nH]c(N)nc32)[C@H](O)[C@@H]1O,10.2,1.32,9.25,,,
C[n+]1cn([C@@H]2O[C@H](COP(=O)(O)OP(=O)([O-])OP(=O)(O)OC[C@H]3O[C@@H](n4cnc5c(=O)[nH]c(N)nc54)[C@H](O)[C@@H]3O)[C@@H]3OC(C)(C)O[C@H]32)c2nc(N)nc(O)c21,2.9,0.8,,,,
C[n+]1cn([C@@H]2O[C@H](COP(=O)([O-])OP(=O)(S)OP(=O)(O)OC[C@H]3O[C@@H](n4cnc5c(=O)[nH]c(N)nc54)[C@H](O)[C@@H]3O)[C@@H]3OC(C)(C)O[C@H]32)c2nc(N)nc(O)c21 (mixture of isomers; 2a),5.6,1.33,11.1,1.23,1.62,
C[n+]1cn([C@@H]2O[C@H](COP(=O)([O-])OP(=O)(S)OP(=O)(O)OC[C@H]3O[C@@H](n4cnc5c(=O)[nH]c(N)nc54)[C@H](O)[C@@H]3O)[C@@H]3OC(C)(C)O[C@H]32)c2nc(N)nc(O)c21 (mixture of isomers; 2b) [listing 1 of 2 here],,,,,,Stable
C[n+]1cn([C@@H]2O[C@H](COP(=O)([O-])OP(=O)(S)OP(=O)(O)OC[C@H]3O[C@@H](n4cnc5c(=O)[nH]c(N)nc54)[C@H](O)[C@@H]3O)[C@@H]3OC(C)(C)O[C@H]32)c2nc(N)nc(O)c21 (mixture of isomers; 2b) [listing 2 of 2 here],9.2,1.16,8.9,1.08,0.97,
